Measurements: ChEMBL document CHEMBL1125724, “Potential anti-AIDS agents. Synthesis and antiviral activity of naphthalenesulfonic acid derivatives against HIV-1 and HIV-2” (1991)

Key:
MT4 [1] = assay: Compound tested for its inhibition of HIV-2 induced cytopathogenicity in MT-4 cells.; type: functional; details: Homo sapiens, read-out: ED50 (the source's name)
In short: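 MT-4 cells infected with HIV-2 (ROD) at MOI 0.02 and incubated 4 days with a range of compound concentrations. Viable cells were counted by MTT. ED50 is the dose giving 50% inhibition of virus-induced cytopathogenicity, given as the mean of two separate experiments.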

MT4 [2] = assay: Cell viability at a concentration of 0.8(0.8) ug/mL (uM).; type: functional, Homo sapiens
MT4 [3] = assay: Compound was evaluated for inhibitory effect against MT-4 cells of HIV-1 at a concentration of 20(19.6) ug/mL (uM).; type: functional, Homo sapiens
In short: (§1)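 HIV-1 (HTLV-III_B) infected MT-4 cells at multiplicity of infection 0.02, incubated with a range of compound concentrations for 4 days. Viable cells counted by MTT method. Per-concentration inhibition of virus-induced cytopathogenicity; values are means of two separate experiments.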

[4] = molecular target: Human immunodeficiency virus type 1 reverse transcriptase (Human immunodeficiency virus 1) (UniProt Q72547); assay: Inhibitory dose at a concentration 490 uM cell-free HIV-1 Reverse Transcriptase
In short: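 HIV-1 RT from disrupted, partially purified and concentrated virions. 37 °C for 30 min in 50 mM Tris-HCl pH 8.4, 2 mM DTT, 100 mM KCl, 10 mM MgCl₂, 0.1% Triton X-100, 1 µCi [methyl-³H]dTTP, 0.01 unit poly(rA)·oligo(dT). Stopped with 5% TCA; precipitate collected on glass-fiber filters and counted by scintillation. Means of two experiments; variation ≤10%.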

MT4 [5] = assay: Compound was evaluated for inhibitory effect against MT-4 cells of HIV-1 at a concentration of 4(3.9) ug/mL (uM).; type: functional, Homo sapiens; in short: as §1
MT4 [6] = assay: Cell viability at a concentration of 100(98) ug/mL (uM).; type: functional, Homo sapiens
[7] = molecular target: Human immunodeficiency virus type 1 reverse transcriptase (Human immunodeficiency virus 1) (UniProt Q72547); assay: Compound tested for % inhibition of cell-free HIV-1 Reverse Transcriptase at a concentration of 3.9 uM
In short: (§2)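 HIV-1 RT came from disrupted, partially purified, concentrated virions. Reaction ran 30 min at 37 °C in 50 mM Tris-HCl pH 8.4 with 2 mM DTT, 100 mM KCl, 10 mM MgCl2, 0.1% Triton X-100, [methyl-3H]dTTP (1 µCi, 30 Ci/mmol), poly(rA)·oligo(dT) template and compound. It was stopped with 5% TCA, and precipitate was filter-collected and scintillation-counted. Variation was at most 10%.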

MT4 [8] = assay: Cell viability at a concentration of 20(19.6) ug/mL (uM).; type: functional, Homo sapiens
MT4 [9] = assay: Compound was evaluated for inhibitory effect against MT-4 cells of HIV-1 at a concentration of 100(98) ug/mL (uM).; type: functional, Homo sapiens; in short: as §1
[10] = tested on: Human immunodeficiency virus 1; assay: Compound tested for % inhibition of giant cell formation at a concentration of 98 uM
MT4 [11] = assay: Compound was evaluated for inhibitory effect against MT-4 cells of HIV-2 at a concentration of 20(19.6) ug/mL (uM).; type: functional, Homo sapiens
In short: (§3)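 HIV-2 (ROD strain) infected MT-4 cells at multiplicity of infection 0.02, incubated with a range of compound concentrations for 4 days. Viable cells counted by MTT method. Per-concentration inhibition of virus-induced cytopathogenicity; values are means of two separate experiments.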

[12] = molecular target: Human immunodeficiency virus type 1 reverse transcriptase (Human immunodeficiency virus 1) (UniProt Q72547); assay: Compound tested for % inhibition of cell-free HIV-1 Reverse Transcriptase at a concentration of 19.6 uM; in short: as §2
MT4 [13] = assay: Compound was evaluated for inhibitory effect against MT-4 cells of HIV-1 at a concentration of 0.8(0.8) ug/mL (uM).; type: functional, Homo sapiens; in short: as §1
MT4 [14] = assay: Compound tested for its inhibition of HIV-1 induced cytopathogenicity in MT-4 cells.; type: functional; details: Homo sapiens, read-out: ED50 (the source's name)
In short: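 MT-4 cells infected with HIV-1 (HTLV-III_B) at MOI 0.02 and incubated 4 days with a range of compound concentrations. Viable cells were counted by MTT. ED50 is the 50% antiviral dose from inhibition of virus-induced cytopathogenicity, given as the mean of two separate experiments.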

[15] = molecular target: Human immunodeficiency virus type 1 reverse transcriptase (Human immunodeficiency virus 1) (UniProt Q72547); assay: Compound tested for % inhibition of cell-free HIV-1 Reverse Transcriptase at a concentration of 490 uM; in short: as §2
MT4 [16] = assay: Compound tested for its ability to reduce viability of mock-infected MT-4 cells.; type: functional; details: Homo sapiens, read-out: CD50 (the source's name)
In short: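 Mock-infected MT-4 cells were incubated 4 days with a range of compound concentrations, and viability was read by MTT. CD50 is the 50% cytotoxic dose from reduced viability, given as the mean of two separate experiments.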

MT4 [17] = assay: Cell viability at a concentration of 4(3.9) ug/mL (uM).; type: functional, Homo sapiens
MT4 [18] = assay: Compound was evaluated for inhibitory effect against MT-4 cells of HIV-2 at a concentration of 0.8(0.8) ug/mL (uM).; type: functional, Homo sapiens; in short: as §3
MOLT-4 (Homo sapiens) = assay: Compound tested for % inhibition of giant cell formation at a concentration of 98 uM
MT4 [19] = assay: Compound was evaluated for inhibitory effect against MT-4 cells of HIV-2 at a concentration of 4(3.9) ug/mL (uM).; type: functional, Homo sapiens; in short: as §3
MT4 [20] = assay: Compound was evaluated for inhibitory effect against MT-4 cells of HIV-2 at a concentration of 100(98) ug/mL (uM).; type: functional, Homo sapiens; in short: as §3
[21] = tested on: Human immunodeficiency virus 1; assay: Compound tested for % inhibition of giant cell formation at a concentration of 107 uM
MT4 [22] = assay: Compound was evaluated for inhibitory effect against MT-4 cells of HIV-1 at a concentration of 4(4.3) ug/mL (uM).; type: functional, Homo sapiens; in short: as §1
[23] = molecular target: Human immunodeficiency virus type 1 reverse transcriptase (Human immunodeficiency virus 1) (UniProt Q72547); assay: Compound tested for % inhibition of cell-free HIV-1 Reverse Transcriptase at a concentration of 21.4 uM.
In short: (§4)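 HIV-1 RT from partially purified, concentrated disrupted virions. Reaction at 37 °C for 30 min in 50 mM Tris-HCl pH 8.4, 2 mM DTT, 100 mM KCl, 10 mM MgCl2, 0.1% Triton X-100, with 1 µCi [methyl-3H]dTTP (30 Ci/mmol) and 0.01 unit poly(rA)·oligo(dT). Stopped with 5% TCA; precipitate collected on glass-fiber filters and counted by liquid scintillation. Experimental variation at most 10%.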

MT4 [24] = assay: Cell viability at a concentration of 100(107) ug/mL (uM).; type: functional, Homo sapiens
MT4 [25] = assay: Compound was evaluated for inhibitory effect against MT-4 cells of HIV-2 at a concentration of 0.8(0.9) ug/mL (uM).; type: functional, Homo sapiens; in short: as §3
MT4 [26] = assay: Cell viability at a concentration of 20(21.4) ug/mL (uM).; type: functional, Homo sapiens
MT4 [27] = assay: Compound was evaluated for inhibitory effect against MT-4 cells of HIV-1 at a concentration of 100(107) ug/mL (uM).; type: functional, Homo sapiens; in short: as §1
[28] = molecular target: Human immunodeficiency virus type 1 reverse transcriptase (Human immunodeficiency virus 1) (UniProt Q72547); assay: Compound tested for % inhibition of cell-free HIV-1 Reverse Transcriptase at a concentration of 535 uM; in short: as §4
[29] = molecular target: Human immunodeficiency virus type 1 reverse transcriptase (Human immunodeficiency virus 1) (UniProt Q72547); assay: Compound tested for % inhibition of cell-free HIV-1 Reverse Transcriptase at a concentration of 4.3 uM; in short: as §4
MT4 [30] = assay: Compound was evaluated for inhibitory effect against MT-4 cells of HIV-2 at a concentration of 4(4.3) ug/mL (uM).; type: functional, Homo sapiens; in short: as §3
MT4 [31] = assay: Compound was evaluated for inhibitory effect against MT-4 cells of HIV-1 at a concentration of 0.8(0.9) ug/mL (uM).; type: functional, Homo sapiens; in short: as §1
MT4 [32] = assay: Compound was evaluated for inhibitory effect against MT-4 cells of HIV-2 at a concentration of 20(21.4) ug/mL (uM).; type: functional, Homo sapiens; in short: as §3
MT4 [33] = assay: Cell viability at a concentration of 0.8(0.9) ug/mL (uM).; type: functional, Homo sapiens
MT4 [34] = assay: Cell viability at a concentration of 4(4.3) ug/mL (uM).; type: functional, Homo sapiens
MT4 [35] = assay: Compound was evaluated for inhibitory effect against MT-4 cells of HIV-2 at a concentration of 100(107) ug/mL (uM).; type: functional, Homo sapiens; in short: as §3
MT4 [36] = assay: Compound was evaluated for inhibitory effect against MT-4 cells of HIV-1 at a concentration of 20(21.4) ug/mL (uM).; type: functional, Homo sapiens; in short: as §1
[37] = molecular target: Human immunodeficiency virus type 1 reverse transcriptase (Human immunodeficiency virus 1) (UniProt Q72547); assay: Inhibitory dose at a concentration 535 uM cell-free HIV-1 Reverse Transcriptase; in short: as §4

With `O=S(=O)([O-])c1cc(O)c2c(NS(=O)(=O)c3ccc(-c4ccc(S(=O)(=O)Nc5cc(S(=O)(=O)[O-])cc6cc(S(=O)(=O)[O-])cc(O)c56)cc4)cc3)cc(S(=O)(=O)[O-])cc2c1.[Na+].[Na+].[Na+].[Na+]` the EC50 (MT4 [1]) was 37 µg/mL, the Cell viability (MT4 [2]) was 0 and the Inhibition (MT4 [3]) was 100%. It also gave an ID50 [4] of 190 µg/mL, an Inhibition (MT4 [5]) of 15% and a Cell viability (MT4 [6]) of 0. For the same compound, the inhibition [7] was 0%, the Cell viability (MT4 [8]) was 0 and the Inhibition (MT4 [9]) was 100%. The inhibition [10] was 100%, the Inhibition (MT4 [11]) was 20% and the inhibition [12] was 30%. The Inhibition (MT4 [13]) was 5%, the EC50 (MT4 [14]) was 7.8 µg/mL and the inhibition [15] was 100%. The CC50 (MT4 [16]) was over 100 µg/mL, the Cell viability (MT4 [17]) was 0 and the Inhibition (MT4 [18]) was 6%. For the same compound, the inhibition at 98 µM (MOLT-4 (Homo sapiens)) was 100%, the Inhibition (MT4 [19]) was 7% and the Inhibition (MT4 [20]) was 100%.

`O=C(CCCCCCCCCCC(=O)Nc1cc(S(=O)(=O)O)cc2cc(S(=O)(=O)[O-])cc(O)c12)Nc1cc(S(=O)(=O)O)cc2cc(S(=O)(=O)[O-])cc(O)c12.[Na+].[Na+]` showed an inhibition [21] of 99%, an Inhibition (MT4 [22]) of 2% and an inhibition [23] of 44%. It also gave an EC50 (MT4 [1]) of 43 µg/mL, a Cell viability (MT4 [24]) of 0 and an Inhibition (MT4 [25]) of 3%. The Cell viability (MT4 [26]) was 9, the Inhibition (MT4 [27]) was 100% and the inhibition [28] was 100%. The inhibition [29] was 15%, the Inhibition (MT4 [30]) was 3% and the Inhibition (MT4 [31]) was 0%. For the same compound, the Inhibition (MT4 [32]) was 4%, the EC50 (MT4 [14]) was 39 µg/mL and the Cell viability (MT4 [33]) was 4. For the same compound, the Cell viability (MT4 [34]) was 5, the CC50 (MT4 [16]) was over 100 µg/mL and the Inhibition (MT4 [35]) was 100%. The Inhibition (MT4 [36]) was 14% and the ID50 [37] was 160 µg/mL.
